From ChEMBL document CHEMBL4411329, “Crown Ethers as Transthyretin Amyloidogenesis Inhibitors” (J Med Chem, 2019)
Calls of active or inactive are those of the source. The rule behind the calls is not given here.

Assays:
[1] = tested on: Transthyretin (Homo sapiens), P02766 [V50M]; test: Inhibition of TTR V30M mutant (unknown origin)-mediated amyloid fibril formation expressed in Escherichia coli assessed as amyloid fibril percentage at 0.2 mM after 4 days by thioflavin-T-fluorescence based assay (reference value: 100%); parameters: scale not given: the % may be the effect or the level left
Procedure, shortened: (§1)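 Acid-driven aggregation: 2 μM E. coli-expressed V30M-TTR in 50 mM sodium acetate pH 4.2 held with compound at room temperature for 4 days. Stopped with 0.2 M Tris-HCl pH 8.0, then thioflavin-T added to 20 μM and fluorescence read at ex 440/em 484 nm. Values are amyloid fibril % relative to no-compound control.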

[2] = tested on: Transthyretin (Homo sapiens), P02766 [V50M]; test: Inhibition of TTR V30M mutant (unknown origin)-mediated amyloid fibril formation expressed in Escherichia coli assessed as amyloid fibril percentage at 0.6 mM after 4 days by thioflavin-T-fluorescence based assay (reference value: 100%); parameters: scale not given: the % may be the effect or the level left; procedure, shortened: as §1
[3] = tested on: Transthyretin (Homo sapiens), P02766 [V50M]; test: Inhibition of TTR V30M mutant (unknown origin)-mediated amyloid fibril formation expressed in Escherichia coli assessed as amyloid fibril percentage at 10 mM after 4 days by thioflavin-T-fluorescence based assay (reference value: 100%); parameters: scale not given: the % may be the effect or the level left; procedure, shortened: as §1
[4] = tested on: Transthyretin (Homo sapiens), P02766 [V50M]; test: Stabilization of TTR V30M mutant (unknown origin) expressed in Escherichia coli assessed as formation of TTR tetramer band formation after 4 mins by SDS-PAGE analysis based glutaraldehyde cross-linking assay
[5] = tested on: Transthyretin (Homo sapiens), P02766 [V50M]; test: Inhibition of ANS binding to TTR V30M mutant (unknown origin) expressed in Escherichia coli assessed as increase in BC50 for ANS binding to TTR at 100 mM in presence of 150 mM Na+ by fluorescence-based assay
[6] = tested on: Transthyretin (Homo sapiens), P02766 [V50M]; test: Inhibition of ANS binding to TTR V30M mutant (unknown origin) expressed in Escherichia coli assessed as increase in BC50 for ANS binding to TTR at 10 mM in presence of 150 mM Na+ by fluorescence-based assay
[7] = tested on: Transthyretin (Homo sapiens), P02766 [V50M]; test: Inhibition of ANS binding to TTR V30M mutant (unknown origin) expressed in Escherichia coli assessed as increase in BC50 for ANS binding to TTR at 10 mM in presence of 150 mM K+ by fluorescence-based assay
[8] = tested on: Transthyretin (Homo sapiens), P02766 [V50M]; test: Potentiation of diflunisal-induced stabilization of TTR V30M mutant (unknown origin) expressed in Escherichia coli assessed as formation of TTR tetramer band formation at 5 mM after 4 mins by SDS-PAGE analysis based glutaraldehyde cross-linking assay relative to diflunisal alone
Procedure, shortened: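 Glutaraldehyde 4 min at RT, borohydride quench, SDS-PAGE with silver stain, tetramer band quantified. Controls were pH 8.0 Tris buffer (positive) and pH 4.4 buffer without compound (negative).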

[9] = tested on: Transthyretin (Homo sapiens), P02766 [V50M]; test: Stabilization of TTR V30M mutant (unknown origin) expressed in Escherichia coli assessed as formation of TTR tetramer band formation at 10 mM after 4 mins by SDS-PAGE analysis based glutaraldehyde cross-linking assay
[10] = tested on: Transthyretin (Homo sapiens), P02766 [V50M]; test: Stabilization of TTR V30M mutant (unknown origin) expressed in Escherichia coli assessed as formation of TTR tetramer band formation at 40 to 100 mM after 4 mins by SDS-PAGE analysis based glutaraldehyde cross-linking assay
[11] = tested on: Transthyretin (Homo sapiens), P02766 [V50M]; test: Inhibition of ANS binding to TTR V30M mutant (unknown origin) expressed in Escherichia coli assessed as increase in BC50 for ANS binding to TTR at 100 mM in presence of 150 mM K+ by fluorescence-based assay
[12] = tested on: Transthyretin (Homo sapiens), P02766 [V50M]; test: Inhibition of TTR V30M mutant (unknown origin)-mediated amyloid fibril formation expressed in Escherichia coli assessed as amyloid fibril percentage at 0.5 uM after 4 days by thioflavin-T-fluorescence based assay (reference value: 100%); parameters: scale not given: the % may be the effect or the level left; procedure, shortened: as §1
[13] = tested on: Transthyretin (Homo sapiens), P02766 [V50M]; test: Inhibition of TTR V30M mutant (unknown origin)-mediated amyloid fibril formation expressed in Escherichia coli assessed as amyloid fibril percentage at 1.5 uM after 4 days by thioflavin-T-fluorescence based assay (reference value: 100%); parameters: scale not given: the % may be the effect or the level left; procedure, shortened: as §1
[14] = tested on: Transthyretin (Homo sapiens), P02766 [V50M]; test: Inhibition of TTR V30M mutant (unknown origin)-mediated amyloid fibril formation expressed in Escherichia coli assessed as amyloid fibril percentage at 5 uM after 4 days by thioflavin-T-fluorescence based assay (reference value: 100%); parameters: scale not given: the % may be the effect or the level left; procedure, shortened: as §1
[15] = tested on: Transthyretin (Homo sapiens), P02766 [V50M]; test: Stabilization of TTR V30M mutant (unknown origin) expressed in Escherichia coli assessed as formation of TTR tetramer band formation at 1 uM after 4 mins by SDS-PAGE analysis based glutaraldehyde cross-linking assay
[16] = tested on: Transthyretin (Homo sapiens), P02766 [V50M]; test: Stabilization of TTR V30M mutant (unknown origin) expressed in Escherichia coli assessed as formation of TTR tetramer band formation at 2 uM after 4 mins by SDS-PAGE analysis based glutaraldehyde cross-linking assay

Row | Activity [1] [%] | Activity [2] [%] | Activity [3] [%] | Activity [4] | inhibition [5] | inhibition [6] | inhibition [7] | Activity [10] | inhibition [11] | Compound | also measured
1 | 100 | 96 | 47 | Dose-dependent effect | Active | Active | Active |  |  | c1ccc2c(c1)OCCOCCOCCOCCOCCO2 | 
2 | 99 | 92 |  | Dose-dependent effect | Active | Active | Active |  |  | O=C(O)c1ccc2c(c1)OCCOCCOCCOCCOCCO2 | Activity [8]: Active; Activity [9]: 68%
3 |  |  |  |  | Active |  |  | Active | Active | C1COCCOCCOCCOCCO1 | 
4 |  |  |  |  | Active |  |  | Active | Active | C1COCCOCCOCCO1 | 
5 | 100 | 100 | 92 |  | Active | Active | Active |  |  | C1CCC2OCCOCCOC3CCCCC3OCCOCCOC2C1 (configuration not stated) | 
6 |  |  |  |  |  |  |  |  |  | O=C(O)c1cc(-c2ccc(F)cc2F)ccc1O | Activity [12]: 80%; Activity [13]: 35%; Activity [14]: 3.1%; Activity [15]: 15%; Activity [16]: 52%
